Experimental data as given in ChEMBL document CHEMBL3407413, “Repositioning proton pump inhibitors as anticancer drugs by targeting the thioesterase domain of human fatty acid synthase” (J Med Chem, 2015).
The source made the active and inactive calls. No cut-off for these calls is given here.

Experiments:
BXPC-3 [1] = assay: Effect of FASN expression of human BxPC3 cells at 3.75 uM by Western blot analysis; type: functional, cell-based
Method in brief: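 BxPC-3 pancreatic cancer cells given the supplement; FASN protein read by Western blot, with actin as the loading control.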

BXPC-3 [2] = assay: Effect of survival of human BxPC3 cells at 3.75 uM by MTT assay; type: functional, cell-based
Method in brief: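 BxPC-3 pancreatic cancer cells given the supplement alone; growth read by MTT assay against a DMSO control; n = 3.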

BXPC-3 [3] = assay: Cytotoxicity against human BxPC3 cells by MTT assay in presence of 3.75 uM palmitate; type: functional, cell-based
BXPC-3 [4] = assay: Induction of apoptosis in human BxPC3 cells in presence of 3.75 uM palmitate; type: functional, cell-based
PANC-1 [5] = assay: Induction of apoptosis in human PANC1 cells assessed as cytoplasmic histone-associated DNA fragments after 72 hrs by ELISA method; type: functional, cell-based
BXPC-3 [6] = assay: Effect on pH homeostasis in human BxPC3 cells assessed as change in intracellular pH at 12.5 to 100 uM after 72 hrs by pHrodo red dye-based fluorescence assay; type: functional, cell-based
Method in brief: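 Loaded with pHrodo red intracellular pH dye and fluorescence read in-well. Fluorescence converted to pH using a calibration kit standard curve (fluorescence vs pH). Three independent experiments.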

BXPC-3 [7] = assay: Effect on pH homeostasis in human BxPC3 cells assessed as change in extracellular pH at 100 uM after 72 hrs by pH metry; type: functional, cell-based
Method in brief: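 Culture medium was collected, cleared of cell debris by centrifugation, and measured with a pH meter.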

Fatty acid synthase [8] = molecular target: T1, Fatty acid synthase (Homo sapiens, UniProt P49327); assay: Inhibition of purified recombinant FASN TE activity (unknown origin) using 4-MUH as substrate preincubated for 30 mins before substrate addition measured after 1 hr by fluorescence assay
T1 sequence (P49327 whole entry): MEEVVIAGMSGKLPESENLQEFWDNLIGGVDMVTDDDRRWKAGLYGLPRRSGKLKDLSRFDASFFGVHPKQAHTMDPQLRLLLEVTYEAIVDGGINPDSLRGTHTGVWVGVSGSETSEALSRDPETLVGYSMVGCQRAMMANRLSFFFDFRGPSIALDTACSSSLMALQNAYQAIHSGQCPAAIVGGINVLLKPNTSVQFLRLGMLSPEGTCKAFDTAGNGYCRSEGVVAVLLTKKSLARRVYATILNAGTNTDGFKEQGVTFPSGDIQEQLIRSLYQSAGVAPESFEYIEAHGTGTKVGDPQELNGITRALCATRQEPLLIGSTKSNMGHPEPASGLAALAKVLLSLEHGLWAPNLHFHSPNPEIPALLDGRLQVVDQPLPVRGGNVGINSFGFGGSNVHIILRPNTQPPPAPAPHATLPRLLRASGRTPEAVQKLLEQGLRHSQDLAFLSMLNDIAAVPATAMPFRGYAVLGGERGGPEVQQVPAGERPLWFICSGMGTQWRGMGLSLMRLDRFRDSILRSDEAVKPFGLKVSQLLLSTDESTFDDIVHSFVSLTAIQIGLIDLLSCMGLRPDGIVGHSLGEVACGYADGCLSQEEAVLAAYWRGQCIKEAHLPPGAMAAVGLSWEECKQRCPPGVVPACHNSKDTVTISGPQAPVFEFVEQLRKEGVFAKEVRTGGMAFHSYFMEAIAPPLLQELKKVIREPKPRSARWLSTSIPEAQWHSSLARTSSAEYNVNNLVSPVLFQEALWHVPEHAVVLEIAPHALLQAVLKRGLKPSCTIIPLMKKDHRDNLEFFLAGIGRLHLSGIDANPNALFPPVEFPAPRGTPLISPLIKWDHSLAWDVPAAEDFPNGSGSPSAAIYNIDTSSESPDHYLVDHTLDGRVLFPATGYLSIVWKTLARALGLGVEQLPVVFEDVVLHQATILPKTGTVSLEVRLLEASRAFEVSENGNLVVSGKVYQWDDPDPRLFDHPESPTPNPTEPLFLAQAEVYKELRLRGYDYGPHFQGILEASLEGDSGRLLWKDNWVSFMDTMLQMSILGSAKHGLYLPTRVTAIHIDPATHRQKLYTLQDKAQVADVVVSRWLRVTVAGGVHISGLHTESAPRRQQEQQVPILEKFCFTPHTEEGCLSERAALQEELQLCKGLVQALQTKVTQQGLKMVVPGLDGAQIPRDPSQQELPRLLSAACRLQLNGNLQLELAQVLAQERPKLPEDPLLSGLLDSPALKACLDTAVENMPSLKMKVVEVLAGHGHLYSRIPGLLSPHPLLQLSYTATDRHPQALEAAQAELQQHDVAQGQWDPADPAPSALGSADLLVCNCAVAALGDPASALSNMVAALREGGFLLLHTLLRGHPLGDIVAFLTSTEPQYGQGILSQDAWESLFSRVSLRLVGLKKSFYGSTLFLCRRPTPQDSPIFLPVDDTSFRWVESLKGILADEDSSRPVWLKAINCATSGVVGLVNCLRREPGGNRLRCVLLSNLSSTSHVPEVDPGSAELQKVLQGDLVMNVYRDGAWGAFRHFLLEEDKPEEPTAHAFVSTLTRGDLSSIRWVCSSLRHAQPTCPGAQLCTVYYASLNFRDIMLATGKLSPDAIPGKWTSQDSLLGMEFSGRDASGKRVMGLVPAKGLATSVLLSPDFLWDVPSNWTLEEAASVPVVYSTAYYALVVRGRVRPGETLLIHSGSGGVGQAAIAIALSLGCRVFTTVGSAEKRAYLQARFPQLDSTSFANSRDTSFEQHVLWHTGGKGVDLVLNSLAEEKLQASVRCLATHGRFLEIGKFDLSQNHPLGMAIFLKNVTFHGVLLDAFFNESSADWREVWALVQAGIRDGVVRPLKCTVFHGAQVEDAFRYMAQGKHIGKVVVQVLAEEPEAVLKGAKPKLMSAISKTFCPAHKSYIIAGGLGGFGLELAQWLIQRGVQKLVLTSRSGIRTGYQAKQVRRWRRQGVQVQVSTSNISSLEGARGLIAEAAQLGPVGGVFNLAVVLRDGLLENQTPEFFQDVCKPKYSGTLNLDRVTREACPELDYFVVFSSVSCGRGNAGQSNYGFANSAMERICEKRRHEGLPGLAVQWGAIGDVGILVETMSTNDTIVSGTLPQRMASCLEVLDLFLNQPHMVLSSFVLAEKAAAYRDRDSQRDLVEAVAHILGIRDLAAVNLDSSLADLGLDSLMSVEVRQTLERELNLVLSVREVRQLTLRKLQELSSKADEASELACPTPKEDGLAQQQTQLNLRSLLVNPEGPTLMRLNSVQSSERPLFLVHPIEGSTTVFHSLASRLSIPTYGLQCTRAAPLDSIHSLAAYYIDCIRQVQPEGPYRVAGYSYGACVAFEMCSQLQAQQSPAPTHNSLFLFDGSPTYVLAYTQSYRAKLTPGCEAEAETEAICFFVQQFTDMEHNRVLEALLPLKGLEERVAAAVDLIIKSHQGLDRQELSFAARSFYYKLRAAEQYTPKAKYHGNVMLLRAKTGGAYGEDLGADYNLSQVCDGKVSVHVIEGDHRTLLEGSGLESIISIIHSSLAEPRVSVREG

BXPC-3 [9] = assay: Induction of apoptosis in human BxPC3 cells assessed as PARP1 cleavage after 24 hrs by Western blot analysis; type: functional, cell-based
Method in brief: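 Harvested and analysed by Western blot with an antibody specific to cleaved PARP-1; actin as loading control.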

PANC-1 [10] = assay: Inhibition of survival of wild-type FASN overexpressing human PANC1 cells after 10 to 14 days by crystal violet staining-based colony formation assay; type: functional, cell-based
Method in brief: (§1)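 Cells seeded at 100/well (PANC-1, including stable vector- or wild-type FASN-transfected lines) or 200/well (BxPC-3) and grown 24 h. Then cultured continuously with PPIs or DMSO vehicle for 10–14 days, stained with crystal violet and colonies counted manually. Three independent experiments.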

PANC-1 [11] = assay: Inhibition of survival of human PANC1 cells after 10 to 14 days by crystal violet staining-based colony formation assay; type: functional, cell-based; method in brief: as §1
PANC-1 [12] = assay: Effect on FASN expression in human PANC1 cells at 12.5 to 200 uM after 30 mins by Western blot analysis; type: functional, cell-based
Fatty acid synthase [13] = molecular target: T1, Fatty acid synthase
PANC-1 [14] = assay: Inhibition of survival of vector-transfected human PANC1 cells after 10 to 14 days by crystal violet staining-based colony formation assay; type: functional, cell-based; method in brief: as §1
Fatty acid synthase [15] = molecular target: T1, Fatty acid synthase; remark: listed apart in the source

CCCCCCCCCCCCCCCC(=O)O
Activity (BXPC-3 [1]): inactive | Activity (BXPC-3 [2]): inactive

Cc1c(OCC(F)(F)F)ccnc1C[S+]([O-])c1nc2ccccc2[nH]1 (stereo unspecified) [LANSOPRAZOLE]
Activity (BXPC-3 [3]): inactive | Activity (BXPC-3 [4]): inactive | Activity (PANC-1 [5]): Dose-dependent effect | Activity (BXPC-3 [6]): inactive | Activity (BXPC-3 [7]): inactive | IC50 (Fatty acid synthase [8]): 46.7 µM | Ki (Fatty acid synthase [8]): 5.3 µM | Activity (BXPC-3 [9]): Dose-dependent effect | inhibition (PANC-1 [10]): Active | inhibition (PANC-1 [11]): Dose-dependent effect | Activity (PANC-1 [12]): inactive | IC50 (Fatty acid synthase [13]): 124 µM | inhibition (PANC-1 [14]): inactive | IC50 (Fatty acid synthase [15]): 93 µM
